# According to article PMC11607638 (The FASEB Journal, 2024):
# Where two headings read alike, the source gives them in different places. Square brackets hold non-standard residues; d marks the D form. Ends that are not written are not given here. sY = N[C@@H](Cc1ccc(OS(=O)(=O)O)cc1)C(=O)O
# Legend:
# SK receptor gene SKR [1] = test: Fura-2 calcium imaging in perifused SKR-CHO-K1 cells; type: cell-based, Aedes aegypti; details: for Reversibility of stimulation upon wash-out in perifused SKR-CHO-K1 cells: Figures 4, 5, 6; for Onset (lag time) of cytosolic calcium oscillations in SKR-CHO-K1 cells: at lower concentrations, Figures 4 and 5
# In short: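 CHO-K1 cells at 80–90% confluency were transfected in serum-free medium with pcDNA3.1(+)-SKR using jetPRIME for 24–36 h. Cells were loaded with Fura-2AM (10 µM, 50 min, 37 °C), attached to coated coverslips and perifused in HEPES buffer, pH 7.4. The 340/380 nm excitation ratio was recorded per single cell. Peptides used: SK1 300 pM–30 nM, SK2 3 nM ± devazepide 10 nM, CCK 1–100 nM. Peak area above baseline per 10 min; mean ± SEM, t-test.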
# Aedes aegypti [2] = test: Blood meal size after thoracic peptide injection; type: in vivo; details: 24 h
# In short: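 Females 3 days post-eclosion, starved 12 h before and 24 h after a 1 µL thoracic injection, then blood-fed. Each mosquito was weighed before and after the meal, and intake was taken as the weight difference. SK2 was given at 50, 100 or 150 pmol/µL against DEPC water, 30 per group. For reversal, SK2 100 µM plus proglumide 14 mM (final, 1:1 mix) was injected and intake weighed 24 h later.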
# [3] = Body weight of female mosquitoes after injection; type: in vivo, Aedes aegypti; details: for Pre-blood meal body weight among groups: DEPC water, SK2 100 μM, SK2 + proglumide (Figure 3F left)
# In short: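 Females 3 days post-eclosion were starved 12 h, given a 1 µL thoracic injection, and starved a further 24 h. They were weighed on a balance immediately before the blood meal, 30 per group.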
# [4] = system: mammalian cholecystokinin 1 receptor (CCK1R); test: Fura-2 calcium imaging in isolated rat pancreatic acini; type: cell-based; details: CCK 10 pM
# In short: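 Acini came from male Sprague-Dawley rats (250–450 g) by collagenase P digestion (0.2 g/L, 2 × 10 min, 37 °C) in HEPES-buffered saline, pH 7.4. They were loaded with Fura-2AM (10 µM, 30 min) and attached to Cell-Tak- or Matrix-Gel-coated coverslips in a perifusion chamber. The buffer was the same minus BSA, amino acids and trypsin inhibitor. Fluorescence was excited alternately at 340/380 nm and the ratio recorded over time.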
# Aedes aegypti [5] = test: Blood-feeding time course after thoracic peptide injection; type: in vivo; details: Figure 3C
# In short: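 Females were given 1 µL thoracic injections of DEPC water, SK1, SK2 (200 µM) or SK1+SK2 (100 µM each, final), then kept in separate cages for 24 h, 20 per group, and offered blood. Feeding was counted as complete when a mosquito stopped and no longer moved actively. Completed feeders were recorded every 10 min until all had fed; run in triplicate.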
# CHO-K1 cells = test: Fura-2 calcium imaging in un-transfected parental CHO-K1 cells; type: cell-based, Chinese hamster; details: 30 nM
# In short: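 Un-transfected CHO-K1 cells were grown in DMEM/F12 with 10% FBS, then loaded with Fura-2AM (10 µM, 50 min, 37 °C) and perifused on coated coverslips. They were exposed to SK1 or SK2 at 30 nM. Cytosolic calcium was followed as the 340/380 nm excitation ratio in single cells.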
# SK gene SK = test: qPCR of SK mRNA in mosquito head after peptide injection; type: in vivo, Aedes aegypti; details: after blood feeding 24 h after injection
# SK receptor gene SKR [6] = test: qPCR of SKR mRNA in mosquito head after peptide injection; type: in vivo, Aedes aegypti; details: after blood feeding 24 h after injection
compound,measurement,setting,value
"CN1C(=O)[C@@H](NC(=O)c2cc3ccccc3[nH]2)N=C(c2ccccc2)c2ccccc21 [devazepide, reference compound]",Block of SK2-induced calcium increases in SKR-CHO-K1 cells (antagonism),SK receptor gene SKR [1]; devazepide 10 nM + SK2 3 nM,no longer induced any calcium increases
"NCCc1ccc(O)c(O)c1 [dopamine, reference compound]",Calcium response in SKR-CHO-K1 cells,SK receptor gene SKR [1]; dopamine 1 mM,no effect
CCCN(CCC)C(=O)C(CCC(=O)O)NC(=O)c1ccccc1 (centres unmarked) [proglumide],Blood intake after mixed injection vs DEPC water control,"Aedes aegypti [2]; proglumide 14 mM + SK2 100 μM, 1 μL",no significant difference
same,Blood intake after mixed injection vs single injection of SK2 at 100 μM,"Aedes aegypti [2]; proglumide 14 mM + SK2 100 μM, 1 μL, ****p < .0001 (Figure 3F)",higher
same,Pre-blood meal body weight among groups,[3],No difference
"CCK: sulfated cholecystokinin octapeptide (CCK), Tocris Cookson #1166 (D[sY]MGWMDF-NH2; UniProt P06307 96-103, looked up) [reference compound]",Calcium response in rat pancreatic acini,[4],robust calcium oscillations
same,Calcium response in SKR-CHO-K1 cells,SK receptor gene SKR [1]; CCK 1 nM,no effect
same,Calcium response in SKR-CHO-K1 cells,SK receptor gene SKR [1]; CCK 10 nM and 100 nM,clear calcium increases
same,Reversibility of stimulation upon wash-out in perifused SKR-CHO-K1 cells,SK receptor gene SKR [1],readily washed out
same,Efficiency of activating SKR compared with mosquito peptide SK2,"SK receptor gene SKR [1]; SKR-CHO-K1, Figure 6",probably less efficiently than the mosquito peptide SK2
FDDY(SO3H)GHMRF [SK1],"Prolongation of feeding, comparison with SK2 at same concentration",Aedes aegypti [5]; SK1 200 μM,significantly less active
same,Calcium response in parental CHO-K1 cells,CHO-K1 cells,no effect
same,SK mRNA expression vs DEPC water control,SK gene SK,decrease significantly
same,Reversibility of stimulation upon wash-out in perifused SKR-CHO-K1 cells,SK receptor gene SKR [1],long‐lasting even after wash‐out
same,Calcium response in SKR-CHO-K1 cells,SK receptor gene SKR [1]; SK1 300 pM,did not elicit any change in calcium levels
same,Calcium response in SKR-CHO-K1 cells,"SK receptor gene SKR [1]; SK1 at 1, 3, 10, and 30 nM (all)",robust calcium spikes
same,Onset (lag time) of cytosolic calcium oscillations in SKR-CHO-K1 cells,SK receptor gene SKR [1],significant lag time
same,EC50,"SK receptor gene SKR [1]; read-out: EC50, calcium spikes (area under the peaks above baseline, per 10 min), SK1, SKR-CHO-K1, Fura-2 F340/F380, monophasic dose-response, N = 5-7",1180 pM
same,SKR mRNA expression vs DEPC water control,SK receptor gene SKR [6],No difference
GGEGEQFDDY(SO3H)GHMRF [SK2],"Prolongation of time to complete a blood meal, vs DEPC water and among peptides","Aedes aegypti [5]; SK1, SK2 at 200 μM, SK1 + SK2 at 100 μM each",stronger prolongation than SK1
same,Calcium response in parental CHO-K1 cells,CHO-K1 cells,no effect
same,SK mRNA expression vs DEPC water control,SK gene SK,decrease significantly
same,Blood intake vs control,"Aedes aegypti [2]; SK2 50 μM (50 pmol in 1 μL), thoracic injection, 30 per group",no significant difference
same,Reversibility of stimulation upon wash-out in perifused SKR-CHO-K1 cells,SK receptor gene SKR [1],long‐lasting even after wash‐out
same,Calcium response in SKR-CHO-K1 cells,SK receptor gene SKR [1]; SK2 100 pM,did not stimulate any increases in calcium concentration
same,Calcium response in SKR-CHO-K1 cells,SK receptor gene SKR [1]; SK2 3 nM alone (parallel to antagonist experiment),strong calcium oscillations
same,Calcium response in SKR-CHO-K1 cells,"SK receptor gene SKR [1]; SK2 at 300 pM, 1, 3, 10, and 30 nM (all)",lasting calcium oscillations
same,Onset (lag time) of cytosolic calcium oscillations in SKR-CHO-K1 cells,SK receptor gene SKR [1],significant lag time
same,EC50,"SK receptor gene SKR [1]; read-out: EC50, calcium oscillations (areas under the peak above baseline per 10 min), SK2, SKR-CHO-K1, Fura-2 F340/F380, N = 5-8",251 pM
same,SKR mRNA expression vs DEPC water control,SK receptor gene SKR [6],No difference
same,Pre-blood meal body weight among groups,[3],No difference
same,Body weight after injection at different doses,"[3]; SK2 50, 100, 150 μM (Figure 3E left)",no changes in body weight
